Results: ChEMBL document CHEMBL1240400, “Comparative in vitro activities of nemonoxacin (TG-873870), a novel nonfluorinated quinolone, and other quinolones against clinical isolates” (2010)
Values after ≈ are worked out from the molar mass of the structure shown.

What was measured:
Type in all cases: functional
[1] = tested on: Streptococcus pneumoniae; test: Antibacterial activity against Levofloxacin resistant Streptococcus pneumoniae by broth dilution method
How it was run: (§1)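 Streptococcus pneumoniae clinical isolates tested by CLSI broth microdilution. A 0.5 McFarland suspension was diluted into Mueller-Hinton broth with 3% lysed horse blood, then tested against serial drug dilutions. Plates were incubated overnight at 35°C in ambient air, and the MIC was read as the lowest inhibitory concentration. Quality control strains were included in each run.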

[2] = tested on: Klebsiella pneumoniae; test: Antibacterial activity against Klebsiella pneumoniae by broth dilution method
How it was run: (§2)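 Broth microdilution per CLSI in panels spanning a dilution range of each agent. Cation-adjusted Mueller-Hinton broth, final inoculum 5 × 10^5 CFU/ml from a 0.5 McFarland suspension. Incubated overnight at 35°C in ambient air, with quality control strains in each run. MIC reported; values at or below the lowest concentration tested are given as that concentration.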

[3] = tested on: Staphylococcus aureus; test: Antibacterial activity against ciprofloxacin susceptible and methicillin resistant Staphylococcus aureus by broth dilution method
How it was run: (§3)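 Clinical isolates tested by CLSI broth microdilution in panels holding serial twofold drug dilutions in cation-adjusted Mueller-Hinton broth. Final inoculum 5 × 10^5 CFU/ml was made from a 0.5 McFarland suspension. Plates were incubated overnight at 35°C in ambient air, and the MIC was read as the lowest concentration inhibiting growth. Quality control strains were included in each run.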

[4] = tested on: Enterococcus faecium; test: Antibacterial activity against vancomycin resistant Enterococcus faecium by broth dilution method; how it was run: as §3
[5] = tested on: Haemophilus influenzae; test: Antibacterial activity against Haemophilus influenzae by broth dilution method
How it was run: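 Broth microdilution per CLSI using Haemophilus Test Medium broth, seeded from a 0.5 McFarland suspension. Incubated overnight at 35°C in ambient air, with quality control strains in each run. MIC read against a tested dilution range; values at the low limit are given as the lowest concentration.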

[6] = tested on: Proteus mirabilis; test: Antibacterial activity against Proteus mirabilis by broth dilution method
[7] = tested on: Enterococcus faecium; test: Antibacterial activity against Enterococcus faecium by broth dilution method; how it was run: as §3
[8] = tested on: Enterococcus faecalis; test: Antibacterial activity against vancomycin resistant Enterococcus faecalis by broth dilution method
[9] = tested on: Pseudomonas aeruginosa; test: Antibacterial activity against Pseudomonas aeruginosa by broth dilution method
[10] = tested on: Streptococcus agalactiae; test: Antibacterial activity against Streptococcus agalactiae by broth dilution method
How it was run: (§4)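 Streptococci were tested by CLSI broth microdilution in Mueller-Hinton broth with 3% lysed horse blood, seeded from a 0.5 McFarland suspension. Incubated overnight at 35°C in ambient air, with quality control strains in each run. MIC taken over a per-agent dilution range.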

[11] = tested on: Escherichia coli; test: Antibacterial activity against ciprofloxacin resistant Escherichia coli by broth dilution method; how it was run: as §3
[12] = tested on: Neisseria gonorrhoeae; test: Antibacterial activity against levofloxacin resistant Neisseria gonorrhoeae isolates by broth dilution method
How it was run: (§5)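 Neisseria gonorrhoeae clinical isolates tested by CLSI broth microdilution in Mueller-Hinton broth with 3% lysed horse blood, inoculated from a 0.5 McFarland suspension. Plates were incubated overnight at 35°C in 5% CO2, and the MIC was read as the lowest inhibitory concentration. Quality control strains were included in each run.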

[13] = tested on: Escherichia coli; test: Antibacterial activity against ciprofloxacin susceptible Escherichia coli by broth dilution method; how it was run: as §2
[14] = tested on: Enterobacter cloacae; test: Antibacterial activity against Enterobacter cloacae by broth dilution method
[15] = tested on: Neisseria gonorrhoeae; test: Antibacterial activity against ciprofloxacin resistant Neisseria gonorrhoeae isolates by broth dilution method; how it was run: as §5
[16] = tested on: Citrobacter freundii; test: Antibacterial activity against Citrobacter freundii by broth dilution method; how it was run: as §2
[17] = tested on: Staphylococcus aureus; test: Antibacterial activity against methicillin susceptible Staphylococcus aureus by broth dilution method
[18] = tested on: Staphylococcus epidermidis; test: Antibacterial activity against methicillin resistant coagulase negative Staphylococcus epidermidis by broth dilution method
[19] = tested on: Staphylococcus; test: Antibacterial activity against methicillin resistant coagulase negative Staphylococcus by broth dilution method
[20] = tested on: Acinetobacter baumannii; test: Antibacterial activity against Acinetobacter baumannii by broth dilution method; how it was run: as §2
[21] = tested on: Streptococcus pyogenes; test: Antibacterial activity against Streptococcus pyogenes by broth dilution method; how it was run: as §4
[22] = tested on: Neisseria gonorrhoeae; test: Antibacterial activity against moxifloxacin resistant Neisseria gonorrhoeae isolates by broth dilution method; how it was run: as §5
[23] = tested on: Staphylococcus aureus; test: Antibacterial activity against ciprofloxacin and methicillin resistant Staphylococcus aureus by broth dilution method; how it was run: as §3
[24] = tested on: Streptococcus pneumoniae; test: Antibacterial activity against Levofloxacin susceptible Streptococcus pneumoniae by broth dilution method; how it was run: as §1
[25] = tested on: Enterococcus faecalis; test: Antibacterial activity against Enterococcus faecalis by broth dilution method
[26] = tested on: Streptococcus viridans; test: Antibacterial activity against Streptococcus viridans by broth dilution method; how it was run: as §4

In the case of C[C@H]1COc2c(N3CCN(C)CC3)c(F)cc3c(=O)c(C(=O)O)cn1c23.C[C@H]1COc2c(N3CCN(C)CC3)c(F)cc3c(=O)c(C(=O)O)cn1c23.O [LEVOFLOXACIN], the MIC50 [1] was 16 mg/L, the MIC90 [1] was over 16 mg/L and the MIC50 [2] was 2 mg/L. For the same compound, the MIC90 [2] was over 16 mg/L, the MIC50 [3] was 0.25 mg/L and the MIC90 [3] was 0.25 mg/L. The MIC [4] was 2 mg/L, the MIC50 [5] was 0.25 mg/L and the MIC90 [5] was 8 mg/L. For the same compound, the MIC50 [6] was 2 mg/L, the MIC90 [6] was over 16 mg/L and the MIC50 [7] was over 16 mg/L. It also gave an MIC90 [7] of over 16 mg/L, an MIC50 [8] of 2 mg/L and an MIC50 [9] of 8 mg/L. The MIC90 [9] was over 16 mg/L, the MIC50 [10] was 1 mg/L and the MIC90 [10] was 2 mg/L. The MIC50 [11] was over 16 mg/L, the MIC90 [11] was over 16 mg/L and the MIC [12] was 1 mg/L. For the same compound, the MIC50 [13] was 0.5 mg/L, the MIC90 [13] was 1 mg/L and the MIC50 [14] was 2 mg/L. The MIC90 [14] was 16 mg/L, the MIC [15] was 2 mg/L and the MIC50 [16] was 0.12 mg/L. It also gave an MIC90 [16] of 2 mg/L, an MIC50 [17] of 0.25 mg/L and an MIC90 [17] of 1 mg/L. It also gave an MIC50 [18] of 0.5 mg/L, an MIC90 [18] of 8 mg/L and an MIC50 [19] of 0.5 mg/L. It also gave an MIC90 [19] of 8 mg/L, an MIC50 [20] of 2 mg/L and an MIC90 [20] of 16 mg/L. It also gave an MIC50 [21] of 1 mg/L, an MIC90 [21] of 2 mg/L and an MIC [22] of 0.5 mg/L. For the same compound, the MIC50 [23] was 16 mg/L, the MIC90 [23] was 16 mg/L and the MIC50 [24] was 1 mg/L. For the same compound, the MIC90 [24] was 2 mg/L, the MIC50 [25] was 2 mg/L and the MIC90 [25] was over 16 mg/L. For the same compound, the MIC50 [26] was 1 mg/L and the MIC90 [26] was 2 mg/L.

Compound COc1c(N2C[C@@H]3CCCN[C@@H]3C2)c(F)cc2c(=O)c(C(=O)O)cn(C3CC3)c12 [MOXIFLOXACIN] has an MIC [1] of 2 mg/L (≈ 4.98 µM), an MIC50 [1] of 2 mg/L (≈ 4.98 µM) and an MIC90 [1] of 8 mg/L (≈ 19.9 µM). The MIC50 [2] was 4 mg/L (≈ 9.96 µM), the MIC90 [2] was over 8 mg/L and the MIC [4] was 1 mg/L (≈ 2.49 µM). It also gave an MIC50 [5] of 0.25 mg/L (≈ 0.623 µM), an MIC90 [5] of over 8 mg/L and an MIC50 [6] of 8 mg/L (≈ 19.9 µM). For the same compound, the MIC90 [6] was over 8 mg/L, the MIC50 [7] was over 8 mg/L and the MIC90 [7] was over 8 mg/L. It also gave an MIC50 [8] of 0.5 mg/L (≈ 1.25 µM), an MIC50 [9] of over 8 mg/L and an MIC90 [9] of over 8 mg/L. For the same compound, the MIC50 [11] was over 8 mg/L, the MIC90 [11] was over 8 mg/L and the MIC [12] was 1 mg/L (≈ 2.49 µM). The MIC50 [13] was 0.5 mg/L (≈ 1.25 µM), the MIC90 [13] was 1 mg/L (≈ 2.49 µM) and the MIC [15] was 2 mg/L (≈ 4.98 µM). It also gave an MIC50 [16] of 0.5 mg/L (≈ 1.25 µM), an MIC90 [16] of 8 mg/L (≈ 19.9 µM) and an MIC50 [18] of 0.12 mg/L (≈ 0.299 µM). For the same compound, the MIC90 [18] was 2 mg/L (≈ 4.98 µM), the MIC50 [20] was 1 mg/L (≈ 2.49 µM) and the MIC90 [20] was over 8 mg/L. It also gave an MIC [22] of 0.5 mg/L (≈ 1.25 µM), an MIC50 [23] of 4 mg/L (≈ 9.96 µM) and an MIC90 [23] of 4 mg/L (≈ 9.96 µM). For the same compound, the MIC50 [25] was 0.5 mg/L (≈ 1.25 µM), the MIC90 [25] was over 8 mg/L and the MIC50 [26] was 0.12 mg/L (≈ 0.299 µM). For the same compound, the MIC90 [26] was 0.25 mg/L (≈ 0.623 µM).
